A selection: hits, their analogues and other compounds. The true share with any hit is near 6.8%.
ALR H2O2 inh – inhibitors of human sulfhydryl oxidase ALR | purified ALR, DTT oxidation, H2O2 HRP-luminol luminescence | inhibition, % (concentration not given with the values) | hit rate 3.8% among 290,000 | P55789 | AID 485317;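 active means mean replicate inhibition above about 79%, with every replicate also reaching it, limit read from the data; inconclusive means only one of the two criteria met; inactive means mean below limit and not every replicate reaching it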
Target sequence (P55789 whole entry, looked up): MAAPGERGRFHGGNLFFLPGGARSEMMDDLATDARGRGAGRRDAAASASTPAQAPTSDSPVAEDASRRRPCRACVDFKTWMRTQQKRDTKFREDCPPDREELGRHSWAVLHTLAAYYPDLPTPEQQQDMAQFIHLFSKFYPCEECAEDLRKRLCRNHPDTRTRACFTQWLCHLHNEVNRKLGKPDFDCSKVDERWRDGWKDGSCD
core dimer inh – blocks dimerization of HCV core protein; TR-FRET GST/Flag-core106 dimerization, 1536-well; inhibition, % at 5 µM; hit rate 0.33% among 300,000; AID 1899;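 active means inhibition above the mean of all tested compounds plus 3 SD, set per screening campaign, cut at about 45% in these data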
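Assay system – GST-tagged and Flag-tagged HCV core protein residues 1-106 · Quantity – core106 proteins, GST 13.5 nM and Flag 17 nM · Benchmarks – unlabelled core106 and no-GST-core106 wells · Read-out basis – percent inhibition of core106 dimerization signal · Detection – time-resolved FRET, ex 340 nm, em 617 and 671 nm · Schedule – 4 h at 22.5 °C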
HSF1 inh – HSF1 inhibition; NIH3T3-HGL HSE-luciferase, MG132-induced, luminescence 8 h; active compounds read low; activity change, negative = inhibition, % at 7.5 µM (by protocol); hit rate 0.77% among 300,000; AID 2098;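 active means more than half of replicate wells show activity change below -50%, luminescence cut by over half; inconclusive means some wells, but at most half, below -50%; inactive means no replicate well below -50%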;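 further: luciferase reports HSF-1 transcriptional activity via heat shock element; 0% = median of DMSO wells and -100% = zero luminescence signal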
HSF-1 act – increases HSF-1 driven luciferase reporter signal. NIH3T3-HGL HSF-1 luciferase reporter, MG132, 8 h; 100% = twice DMSO control signal. activation, % at 9 µM. hit rate 1.7% among 300,000;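 active means mean replicate activation of at least 50% with a set share of replicates each reaching 50%; inconclusive means only one of those two conditions met; inactive means mean below 50% and too few replicates reaching it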;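 further: 0% = median of the neutral control wells and 100% = twice that signal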
AI-2 QS modul – Vibrio harveyi AI-2 quorum sensing modulation; AID 2094; Vibrio harveyi JMH597 AI-2 luminescence/OD600 ratio, 9 h; active compounds read low; strain lacks LuxN and CqsS sensors; 0 = neutral-control median; hit rate 0.4% among 300,000; activity change, % at 7.5 µM; in the data active means activity change below about -75%, passing the limit was not always enough; inconclusive means no clear call, values can overlap the other calls;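 further: luminescence divided by OD600 gain over 9 h not by final OD600 alone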
PHOSPHO1 block – blocks human PHOSPHO1 phosphatase activity. Q8TCT1. recombinant PHOSPHO1, absorbance phosphatase assay. inhibition, % at 13.3 µM. hit rate 1.1% among 290,000; in the data active means inhibition above about 60%
Target sequence (Q8TCT1 whole entry, looked up): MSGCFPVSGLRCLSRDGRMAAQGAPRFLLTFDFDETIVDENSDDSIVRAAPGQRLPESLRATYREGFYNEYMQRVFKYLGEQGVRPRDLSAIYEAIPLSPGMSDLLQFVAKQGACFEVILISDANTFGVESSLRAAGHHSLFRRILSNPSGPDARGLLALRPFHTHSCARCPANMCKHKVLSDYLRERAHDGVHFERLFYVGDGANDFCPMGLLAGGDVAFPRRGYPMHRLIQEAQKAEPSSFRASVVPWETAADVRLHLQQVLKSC
Numbers without * were called inactive; ? = inconclusive; nt = no result given.

SMILES	ALR H2O2 inh	core dimer inh	HSF1 inh	HSF-1 act	AI-2 QS modul	PHOSPHO1 block
Clc1ccc(OCc2nc(-c3ccncc3)no2)c(Br)c1	-2	-4	52	85*	6	-9
CC1(c2ccc(OC(F)F)cc2)NC(=O)N(CC(=O)Nc2ccc(S(N)(=O)=O)cc2)C1=O (stereo not given)	nt	-1	-2	6	-14	24
CN=c1scc(-c2cccs2)n1/N=C/c1ccc(O)c(O)c1O	99*	7	?	-51	12	16
COc1cccc(C2CC(=O)N3CN(c4cccc(Cl)c4C)CSC3=C2C#N)c1OC (stereo not given)	-20	1	0	10	25	88*
CN1CCCC1CCNc1ccc2sc3ccccc3c(=O)c2c1 (stereo not given)	98*	-41	-11	-16	-7	nt
COc1ccc(/C=N/NC(=O)CN(C)S(=O)(=O)c2ccc(NC(C)=O)cc2)cc1	nt	-3	-60*	-67	9	22
O=C(N/N=C/CCc1ccccc1)c1ccccc1	9	4	32	76*	13	-3
O=C(NC1CCCC1)c1cc2c(ccc3ccccc32)o1	nt	2	20	22	15	9
CC(=O)c1ccc(NC(=O)COc2ccc3c(c2)OCO3)cc1	-1	2	17	56*	-5	28
COc1ccc(CCNC(=O)CCNC(=O)N2CC(=O)Nc3ccccc32)cc1	-16	-10	2	6	14	-1
O=C(CS(=O)(=O)Cc1ccccc1)N1CCc2ccccc21	-4	-6	3	2	28	-3
Nc1ccccc1NC1=CC(=O)CC(c2ccco2)C1 (stereo not given)	84*	-3	15	19	22	-6
Cc1nn(CCCC(=O)NCCc2ccc(Cl)cc2)c(=O)c2nn(-c3ccccc3)c(C)c12	-8	18	7	14	19	32
O=c1c(O[C@@H]2O[C@H](CO)C(O)C2O)c(-c2ccc(O)c(O)c2)oc2cc(O)cc(O)c12 (stereo not given in full)	100*	nt	nt	nt	nt	nt
S=c1[nH]nc(C2COc3ccccc3O2)o1 (stereo not given)	19	0	-3	1	13	96*
CN(CC1CCCO1)S(=O)(=O)c1ccc(C(=O)NCc2ccccc2)cc1 (stereo not given)	-5	4	-3	12	21	-4
CCCc1[nH][nH]c(=O)c1C(c1ccc(Br)cc1)C(C#N)C#N (stereo not given)	95*	4	7	29	32	55
Clc1ccc(/C=N/Nc2nnc(-c3ncc[nH]3)c3ccccc23)cc1	31	-8	15	16	8	-11
O=C(CN1CCN(c2ccc(C(F)(F)F)cn2)CC1)Nc1ccc2c(c1)OCO2	-3	5	-7	15	13	32
Cc1cc(=O)cc(C)n1-c1ccccc1N1CCOCC1	-6	-4	2	11	0	4
COc1ccc(OCC(O)CNC(=O)Nc2cc(F)ccc2C)cc1 (stereo not given)	-3	-2	6	2	18	-1
Cc1ccc(CC(=O)O/N=C(\N)Cc2ccc([N+](=O)[O-])cc2)cc1	35	9	-17	5	9	-7
NC(=O)C1CCN(c2nc(-c3ccc4occc(=O)c4c3)cs2)CC1	99*	nt	nt	nt	nt	nt
CN(C)C(=O)c1nc2ccc(Cl)cn2c1CNCc1ccccc1OC(F)(F)F	0	5	-6	3	12	-8
CCc1ccccc1NC(=O)NNC(=O)CCc1ccc(OC)cc1	-5	nt	0	-3	9	13
SMILES	ALR H2O2 inh	core dimer inh	HSF1 inh	HSF-1 act	AI-2 QS modul	PHOSPHO1 block
CC(=O)Nc1cccc(NC(=O)C(=O)c2cn(CC(=O)N3CCCCC3)c3ccccc23)c1	-8	0	-1	24	9	-10
CCCNC(=O)C(Cc1ccccc1)NS(=O)(=O)c1ccc2c(c1)CCC(=O)N2 (stereo not given)	84*	-1	-2	13	-14	-5
Brc1ccccc1-c1nnc(SCc2nc3ccccc3s2)o1	96*	5	11	54*	-65	-7
O=C(CN1c2ccccc2Sc2ccccc21)NNC(=O)Nc1cccc(Cl)c1	-9	-2	2	13	6	-2
Cc1nnc(N2CCN(Cc3ccccc3)CC2)[nH]c1=O	99*	-9	-2	4	11	5
COc1cccc(NC(=S)NNC(=O)Cn2nc([N+](=O)[O-])cc2C)c1	60	0	-1	27	18	30
C=CCn1c(N)cc(=O)nc1SCC(=O)Nc1ccc(C(=O)OC)cc1	99*	-1	1	6	11	-98
CC1=CC(c2ccc(Cl)cc2)n2nc(NS(=O)(=O)c3ccc(C)cc3)nc2N1 (stereo not given)	96*	13	-7	5	5	0
C=CCn1c(COc2ccccc2)nnc1SCc1ccc(C#N)cc1	nt	1	1	3	-8	39
O=C(CSCc1c(F)cccc1F)Nc1ccccc1	-3	4	15	33	17	-7
O=C(Cc1cccs1)N/N=C/c1ccco1	42	-1	-8	-2	17	-2
COc1ccc(-c2oc(NC(C)=O)c(C#N)c2-c2ccc(OC)cc2)cc1	10	14	-3	6	17	11
Cc1ccc(OC(C)C(=O)Nc2ccc3c(c2)n(C)c(=O)n3C)cc1C (stereo not given)	-12	-11	-2	0	0	60*
COc1ccc(-c2nc(CS(=O)CC(=O)NC3CCCCC3C)c(C)o2)cc1 (stereo not given)	99*	-5	3	-2	14	19
CCOc1ccc(/C=N/NC(=O)Cc2cccs2)cc1	-2	-4	0	9	-19	36
O=c1cc(CO)oc(C(Nc2ccccn2)c2ccccc2F)c1O (stereo not given)	97*	-1	-1	1	17	nt
Cc1ccc(NC2CCCN(C(=O)CCN3CCCCO3)C2)cc1C (stereo not given)	98*	1	0	8	2	36
Cc1ccc2cc(NC(=O)c3ccccc3C)ccc2n1	nt	-5	15	26	16	24
O[C@@H]1C2CCCC1[C@]1(O)CCCCC1C2 (stereo not given in full)	-5	-5	38	53*	1	2
c1ccc(Cn2ccc(-c3cnc(-c4ccccc4)s3)n2)cc1	42	-2	36	74*	7	2
Oc1ccc(/C=N/N(c2ccccc2)c2ccccc2)c(O)c1O	nt	52*	9	34	27	31
